Results pooled from the literature.
Lines come from different studies, so protocols differ.
Target: Serine/threonine-protein kinase Chk1 (CHEK1, Homo sapiens, UniProt O14757)
Mode: inhibitor
Sequence (O14757 1-476, as in one of the studies): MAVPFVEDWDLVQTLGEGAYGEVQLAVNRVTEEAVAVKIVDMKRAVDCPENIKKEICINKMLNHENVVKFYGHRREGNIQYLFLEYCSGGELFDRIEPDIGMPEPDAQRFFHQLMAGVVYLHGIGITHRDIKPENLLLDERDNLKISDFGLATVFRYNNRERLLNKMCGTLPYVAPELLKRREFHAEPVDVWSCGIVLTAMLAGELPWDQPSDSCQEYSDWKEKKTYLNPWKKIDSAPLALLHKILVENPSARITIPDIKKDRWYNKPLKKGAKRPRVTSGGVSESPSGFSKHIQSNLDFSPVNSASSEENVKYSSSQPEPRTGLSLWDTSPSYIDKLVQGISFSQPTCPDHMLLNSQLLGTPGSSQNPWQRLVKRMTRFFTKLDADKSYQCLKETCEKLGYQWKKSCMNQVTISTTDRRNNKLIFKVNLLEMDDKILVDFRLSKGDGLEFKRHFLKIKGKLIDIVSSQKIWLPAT

| SMILES | effect on | method | cells | concentration | inhibition [%] |
| --- | --- | --- | --- | --- | --- |
| CNCc1ccc(-c2cc(-c3nc(-c4ccc(S(=O)(=O)C(C)C)cc4)cnc3N)on2)cc1 | enzyme activity |  |  | 0.4 µM | 15 |
| CN(C)C1CCN(CC#Cc2nn(C3CCCC3)c3nc(NCc4ccccc4)ncc23)C1 (stereo not drawn) | enzyme activity | FRET |  | 10 µM | 15 |
| CCN1CCN(Cc2ccc(NC(=O)c3ccc(C)c(Oc4ccnc5[nH]ccc45)c3)cc2C(F)(F)F)CC1 | target engagement in cells | chemoproteomics | A-375 | 0.5 µM | -141 |
| O=C(CSc1nc2nccnc2c(=O)n1CCc1ccccc1)Nc1nccs1 | enzyme activity |  |  | 10 µM | -11 |
| CCN1CCN(Cc2ccc(NC(=O)c3ccc(C)c(/C=C/c4cnc5[nH]ccc5c4OC)c3)cc2C(F)(F)F)CC1 | target engagement in cells | chemoproteomics | A-375 | 0.5 µM | -126 |
| CCCS(=O)(=O)Nc1ccc(F)c(C(=O)c2c[nH]c3ncc(-c4ccc(Cl)cc4)cc23)c1F | enzyme activity |  |  | 1 µM | < 10 |
| Cc1ncc([N+](=O)[O-])n1C(=NO)c1ccccc1C(F)(F)F | enzyme activity |  |  | 10 µM | 19.2 |
| Cc1ccc(Nc2nccc(N(C)c3ccc4c(C)n(C)nc4c3)n2)cc1S(N)(=O)=O | enzyme activity |  |  | 10 µM | -6 |
| CCCCNc1ncc2c(-c3ccc(F)cc3)nn(C[C@H]3CC[C@H](N)CC3)c2n1 | target engagement in cells | chemoproteomics |  | 20 mM | -8.8 |
| CNC(=O)c1cc(Oc2ccc(NC(=O)Nc3ccc(Cl)c(C(F)(F)F)c3)cc2)ccn1 | enzyme activity |  |  | 10 µM | -27 |
| COc1cc2ncnc(Nc3ccc(Oc4ccccc4)c(C)c3C)c2cc1OC | enzyme activity |  |  | 1 µM | 1 |
| CCOc1cc(-c2nncn2C)ccc1Nc1ncc2cc(C)nc(NCC(C)(C)C)c2n1 | enzyme activity | FRET |  | 1 µM | < 15 |
